# Screening data deposited in PubChem BioAssay by Broad Institute.
# Most compounds without a hit are left out; they make up all but 2.3% or so of the library.
# F508del corr – F508del CFTR correction, initial screen, CFBE line, single point | CFBE cells, YFP halide quenching; stimulated with forskolin plus potentiator P3; % fluorescence drop versus neutral controls | activity (quench increase), % at 7.58 µM | 350,000 tested, 0.36% active;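 active = mean added fluorescence quench of at least 8% versus neutral control, with both replicates also reaching 8%; inconclusive = only one of the mean or replicate conditions met; inactive = mean below 8% and not both replicates reaching 8%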;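 also: cells transiently co-express mutant CFTR-F508del with the halide-sensitive YFP; corrector assay measuring rescue of mutant channel to the surface after 24 h compound exposure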
# EWS-Fli block – EWS/Fli-driven NR0B1 reporter inhibitors, primary screen, A673 cells, NR0B1 luciferase, luminescence, MLPCN library. viability-normalised. AID 651661, 2012. 350,000 tested, 0.67% active. inhibition, % at 12.6 µM;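 active = mean inhibition of at least 50% after viability correction, with every replicate also passing that limit; inconclusive = mean reaches 50% but only one of two replicates passes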;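 also: firefly luciferase signal divided by Alamar Blue viability fluorescence both relative to DMSO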
# Env fusion inh – inhibitors of HIV-1 Env-driven cell-cell fusion, primary screen, HeLa-JRFL effector, CEM21 target cells, luciferase. 360,000 tested, 1.1% active. inhibition, % at 12.3 µM. AID 651610, 2012;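 active = mean replicate inhibition score of at least 50 and every replicate individually at or above 50; inconclusive = only one of the two criteria met; inactive = mean below 50 and not all replicates reaching 50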;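 also: 0% = plate neutral controls and 100% = maraviroc near 300 nM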
# PAX8 reporter – inhibitors of PAX8-driven TPO luciferase reporter, primary screen, RMG-I cells, single concentration | AID 652154, 2013 | inhibition, % at 12.6 µM | SteadyGlo, 24 h | 360,000 tested, 1.2% active;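 active = mean replicate inhibition at least 60% with every replicate also reaching 60%; inconclusive = only one of the two criteria is met; inactive = mean below 60% and not all replicates reaching 60%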;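 also: luciferase light reporting Pax8 driven TPO promoter activity; plate controls were median of neutral control wells for no effect and mitoxantrone controls for full effect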
# FN deposition inh – inhibitors of fibronectin matrix deposition, primary screen, AH1F cells, Alexa488-fibronectin fluorescence, plate reader. AH1F fibroblasts, overnight. inhibition, % at 12.6 µM. 350,000 tested, 0.086% active;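 active = mean inhibition across replicates of 30% or more, regardless of how many single replicates reach that level; inconclusive = mean under 30% yet at least half of replicates reach 30%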;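 also: positive control wells lacked labelled fibronectin entirely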
#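 Material: AH1F fibroblast monolayer depositing Alexa488-labelled fibronectin into matrix / Amount: 10000 AH1F cells per well / Signal: fluorescence 485/525 nm / Medium: DMEM, 2% serum / Compound: single dose, pinned / Incubation: 1 h cell adhesion before compound, then overnight fibronectin incubation / Reagent: Alexa488-FN, 24 nM final / Read-out: inhibition of fibronectin deposition signal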
# PGC1a acetyl inh – inhibitors of PGC1a acetylation signal, primary screen, cell-based, U2OS, AlphaScreen, inhibitor mode; AlphaScreen anti-acetyl-lysine; with virally co-expressed GCN5 acetyltransferase; inhibition, % at 15.6 µM; 350,000 tested, 0.17% active; AID 651687, 2012;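 active = every replicate shows inhibition of at least 40%; inconclusive = mean inhibition at least 40% but some replicate below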;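 also: 0% = neutral control wells and 100% = positive control wells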
# Starred values were filed as active, the others as inactive; ? = inconclusive; · = no result given; ! = repeats disagree; [ ] = remark or other dose.
SMILES,F508del corr,EWS-Fli block,Env fusion inh,PAX8 reporter,FN deposition inh,PGC1a acetyl inh
O=C(C1CCCCC1)N1CCN(c2ccnc3cc(Cl)ccc23)CC1,1.3,22.3,56.9*,12.0,-2.7,-3.2
Oc1c(C(c2ccccc2)N2CCOCC2)ccc2ccccc12 (stereo not drawn),-4.3,0.2,72.5*,86.7*,4.6,14.4
Cc1cc2nc(/C=C/c3nc4cc(C)c(C)cc4[nH]3)[nH]c2cc1C,-1.9,21.9,-11.7,7.1,6.2,-4.8
O=C(c1cccc(Cl)c1)N1CCC(=O)N(C(COCc2cccc(Cl)c2)Cc2ccccc2)CC1 (stereo not drawn),5.1,26.2,59.6*,23.2,-1.4,-13.7
CC(C)NC(=O)N[C@H]1CC[C@@H](CCn2cc(-c3ccccc3)nn2)O[C@@H]1CO,1.5,-3.9,-27.9[16.7 µM],-10.2,-0.5,0.8
CCOc1ccc(N(C)S(=O)(=O)c2ccc(-c3ccc(=O)[nH]n3)s2)cc1,-3.1,·,5.6,9.7,-5.0,·
O=C(/C=C/c1ccccc1)NC(NC(=S)Nc1cccc(Cl)c1)C(Cl)(Cl)Cl (stereo not drawn),·,·,63.3*,·,·,-15.7
Cc1nc(Nc2nc(CSc3nc4ccccc4[nH]3)cc(=O)[nH]2)nc2ccccc12,·,·,161.1*,101.6*,·,·
COc1ccccc1CNC(=O)C[C@@H]1CC[C@H]2[C@@H](COC[C@@H](O)CN2C(=O)Nc2ccccc2)O1,-0.1,3.1,·,-7.2,-4.2,-0.2
S=C(NCC1CCCO1)Nc1ccc(Cl)cc1Cl (stereo not drawn),·,·,9.6,-88.6,30.1*,0.3
COc1ccc2c3c(n(C)c2c1)[C@H](CO)N(Cc1ccccc1F)CC31CCN(C(=O)C2CCC2)CC1,-0.4,6.1,·,·,·,-15.0
N#CC1=C(N)NC(SCC(=O)Nc2ccccc2)=C(C#N)C12CCCCC2,·,·,113.1*,-4.2,1.8,4.1
O=C(NC(=S)Nc1ccccc1N1CCCC1)c1cccs1,·,7.7,-20.0,30.4,-2.7,50.8*
CO[C@@H]1CN(C)C(=O)c2cc(NC(=O)c3ccc(F)cc3)ccc2OC[C@@H](C)N(C(=O)c2ccc(F)cc2)C[C@@H]1C,-1.4,-0.8,·,7.8,-2.7,0.2
COC(=O)[C@]12C[C@H](CC(=O)NCC3CCCCC3)C(=O)N(CCC3=CCCCC3)C1=C[C@H](C(C)(C)C)O[C@@H]2C,3.4,11.1,70.9*,32.6,12.1,·
COc1ccc2c3c([nH]c2c1)[C@H](CO)N(C(=O)C1CC1)CC31CCN(Cc2cccc(F)c2)CC1,-0.3,35.9,·,68.7*,·,·
Cc1cccc(S(=O)(=O)N2C[C@@H]3N[C@H](C2)C3c2ccc(-c3cccc(C#N)c3)cc2)c1 (stereo partly drawn),4.7,-7.4,·,-12.3,-2.4,-10.5
Cc1ccc(C2NC(=O)c3ccccc3N2)c(C)c1 (stereo not drawn),10.9*,36.1,-47.4,22.6,·,-4.9
COCC(=O)Nc1ccc2c(c1)OC[C@@H](C)N(CCC(F)(F)F)C[C@H](C)[C@H](OC)CN(C)C2=O,-1.1,-7.7,10.1[16.7 µM],-0.4,·,2.9
Cc1ccc(S(=O)(=O)Nc2ccc3c(c2)CC(=O)N([C@H](C)CO)C[C@H](C)[C@H](CN(C)S(=O)(=O)c2ccc(C)cc2)O3)cc1,1.6,0.7,89.6*[16.7 µM],6.7,·,5.6
CCC(=O)N(C)C[C@@H]1Oc2cc(C#CCC3CCCC3)ccc2S(=O)(=O)N([C@@H](C)CO)C[C@@H]1C,0.5,-15.9,4.1[16.7 µM],-0.9,·,3.0
N#Cc1cccc(-c2ccc(C3[C@H]4CNC[C@@H]3N4Cc3cc(F)ccc3F)cc2)c1 (stereo partly drawn),-0.1,·,·,·,-2.9,·
COCC(=O)Nc1ccc2c(c1)[C@H]1C[C@H](CC(=O)NC3CCCCC3)O[C@H](CO)[C@H]1O2,0.9,-5.0,7.8[16.7 µM],-1.1,-4.8,-7.0
Cc1nn(Cc2ccc(Cl)cc2)c(C)c1NC(=O)c1noc2c1CCCCC2,1.9,4.5,·,·,·,13.9
CC(=O)Nc1cccc2c1O[C@H](CN(C)C(C)=O)[C@@H](C)CN(C)C2=O,·,·,·,·,-3.2,·
SMILES,F508del corr,EWS-Fli block,Env fusion inh,PAX8 reporter,FN deposition inh,PGC1a acetyl inh
COc1ccccc1N1CCN(c2ccnc3cc(Cl)ccc23)CC1,1.5,54.3*,7.7,18.6,18.7,·
COC(=O)[C@]12C[C@H](CC(=O)NCCc3ccccc3OC)C(=O)N(CCC3=CCCCC3)C1=C[C@H](C(C)(C)C)O[C@@H]2C,2.6,9.1,60.9*,19.5,8.1,·
CCC(CC)c1nnc(NC(=O)CCS(=O)(=O)Cc2ccccc2)s1,-2.4,8.5,-1.3,61.6*,9.3,·
C[C@H]1CCCCO[C@@H](CN(C)Cc2ccc3c(c2)OCO3)[C@@H](C)CN([C@@H](C)CO)C(=O)c2cc(NC(=O)Nc3ccc(C(F)(F)F)cc3)ccc2O1,3.1,-5.0,47.3[16.7 µM],-18.2,-2.8,7.5
COc1ccc(S(=O)(=O)Nc2ccc3c(c2)CC(=O)N([C@@H](C)CO)C[C@H](C)[C@H](CN(C)S(=O)(=O)c2ccccc2)O3)cc1,0.1,6.4,66.0*[16.7 µM],-2.1,·,6.1
CCC(=O)N1C[C@@H](C)[C@H](OC)CN(C)C(=O)c2cc(NC(=O)Nc3cccc(F)c3)ccc2OC[C@@H]1C,1.4,-5.6,6.5[16.7 µM],-0.3,7.8,4.9
CC(C)(C)NC(=O)C(c1ccccc1)N(Cc1cccs1)C(=O)c1csnn1 (stereo not drawn),·,·,71.9*,·,-23.1,0.6
Clc1ccc(C[n+]2cc(-c3ccccc3)n3c2CCCCC3)c(Cl)c1,-2.1,35.6,17.5,81.3*,13.5,·
Cc1cc(C)nc(N(C#N)Cc2cccc(Cl)c2)n1,10.5*,6.2,8.2,-6.4,-1.6,-2.1
COc1ccc(N(CC(=O)NCCSc2ccc(C)cc2)S(=O)(=O)c2ccccc2)c(OC)c1,-1.7,9.3,37.0,13.0,5.4,·
CCn1c(COc2ccc(C)cc2)nnc1SCC(=O)Nc1ccc(S(N)(=O)=O)cc1,·,·,·,·,·,-0.1
O=C(c1ccc(F)cc1)N1CCCCN2[C@H](CO)[C@H](c3ccc(-c4ccc(F)cc4)cc3)[C@@H]2C1,1.6,-11.6,·,3.5,·,-1.7
NC(=O)c1[nH]cnc1N=NN(CCO)Cc1ccccc1,4.6,-7.3,5.9,74.0*,-5.5,-0.9
COc1ccc(NC(=O)N2CCCCN3[C@@H](CO)[C@H](c4ccc(-c5ccccc5C)cc4)[C@@H]3C2)cc1,-3.0,·,·,2.9,·,-3.2
O=[N+]([O-])c1ccc(-c2ccc(/C=N/Nc3nc(N4CCCC4)nc(N4CCCC4)n3)o2)cc1,-1.3,39.6,6.7,-2.1,-4.9,-0.5
O=C(NCc1ccccc1)c1cccc(COc2ccc3c(c2)CCC3)c1,·,·,30.8,17.4,-1.0,·
C/C=C/c1cnc2c(c1)C(=O)N([C@H](C)CO)C[C@@H](C)[C@@H](CN(C)Cc1ccc(F)cc1)O2,0.3,-5.2,15.4[16.7 µM],3.3,-10.3,-1.6
COc1ccc(S(=O)(=O)N2CCCCC2)cc1NC(=O)Cc1c[nH]c2ccccc12,·,·,34.0,17.8,1.7,·
O=C(c1cccc(F)c1)N1CC(=O)N2[C@@H](CO)[C@@H](c3ccc(C#Cc4ccc(F)cc4)cc3)[C@@H]2C1,8.2*,6.4,·,·,·,6.2
